Compound activity from PubChem BioAssay.
This is a sample that favours compounds with a hit; in the whole collection about 2.1% have one here.
GRK2 aptamer HTS: human GRK2 inhibition via aptamer displacement; AID 488847; hit rate 0.59% among 330,000; bead flow cytometry, FAM-aptamer displacement from GRK2; P25098; inhibition of aptamer binding, % at 10 µM;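 active = inhibition of aptamer binding above 40%, roughly 3 SD of noise, on plates passing a quality check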;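 also: median bead fluorescence of bound FAM aptamer so fluorescent compounds give negative values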
Scp1 inh: Scp-1 (human) phosphatase inhibition; Recombinant Scp1, phosphopeptide, malachite green phosphate absorbance; inhibition, % at 20 µM; Q9GZU7; AID 493091; hit rate 0.88% among 340,000;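 active = inhibition above about 50% at 20 µM, limit read from the data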;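 also: plate controls were DMSO wells with enzyme for no effect and wells lacking enzyme for full effect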
Target sequence (Q9GZU7 76-261 limits assumed): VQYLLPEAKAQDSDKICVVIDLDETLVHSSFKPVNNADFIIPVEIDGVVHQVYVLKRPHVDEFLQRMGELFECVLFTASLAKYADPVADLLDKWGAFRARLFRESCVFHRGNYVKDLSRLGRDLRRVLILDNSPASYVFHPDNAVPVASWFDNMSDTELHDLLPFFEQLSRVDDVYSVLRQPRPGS
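Test system – truncated SCP-1 phosphatase (76-261aa) · Reagent – Phosphorylated 17-residue peptide substrate · Incubation – 45 min room-temperature reaction, 5 min colour, 30 min stabiliser · Detection – colorimetric phosphate reagent with accelerator and stabiliser, absorbance at 630 nm · Measure – % inhibition at 20 µM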
DNMT1 block: DNMT1 (human) enzyme inhibition; P26358; DNMT1 molecular beacon, Hinp1I cleavage, fluorescence; inhibition (reported as % activation of signal), % at 10 µM; hit rate 0.83% among 360,000; AID 588458; in the data active = inhibition above about 50%
SUMO1 PPI mod: SUMO1-SIM interaction modulation; inhibition, % at 20 µM; hit rate 0.33% among 360,000; SUMO1 binding to a labelled peptide, TR-FRET, 1 h; P63165; AID 602429; in the data active = inhibition above about 37%
Target sequence (P63165 whole entry, looked up): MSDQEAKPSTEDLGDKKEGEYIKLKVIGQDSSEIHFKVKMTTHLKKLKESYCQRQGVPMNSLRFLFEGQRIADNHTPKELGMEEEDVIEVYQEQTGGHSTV
LMPTP block: blocks human LMPTP phosphatase. P24666. recombinant LMPTP-A, OMFP fluorogenic substrate, fluorescence intensity. inhibition, % at 20 µM. hit rate 0.22% among 360,000. AID 651560;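 active = compounds that cut the enzyme signal by at least half of the control window in the single-dose screen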;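 also: plate controls were DMSO wells with enzyme plus substrate for no effect and substrate without enzyme for full effect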
Target sequence (P24666 whole entry, looked up): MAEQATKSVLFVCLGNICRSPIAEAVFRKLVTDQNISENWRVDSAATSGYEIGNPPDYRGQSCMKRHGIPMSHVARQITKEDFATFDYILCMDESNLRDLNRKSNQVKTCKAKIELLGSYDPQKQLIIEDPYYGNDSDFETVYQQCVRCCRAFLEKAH
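test system = LMPTP-A | amount = 0.625 nM LMPTP-A final | reagent = fluorogenic phosphatase substrate OMFP at 400 µM final | incubation = 50 min at room temperature | benchmarks = no-enzyme low control, uninhibited high control | medium = Bis-Tris pH 6.0, DTT, detergent | signal = fluorescence intensity of OMFP turnover product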
STEP block: blocks human striatal-enriched tyrosine phosphatase; P54829; inhibition, % at 20 µM; recombinant STEP, OMFP fluorogenic substrate, fluorescence; hit rate 0.25% among 360,000;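 active = inhibition at 20 µM, scaled per plate between control wells, above about 37%, limit read from the data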;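 also: 0% = DMSO with enzyme and substrate and 100% = substrate only without enzyme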
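Assay system: isolated STEP enzyme. Buffer or medium: pH 6.0 Bis-Tris with DTT and Tween 20. Also added: fluorogenic phosphatase substrate OMFP at 25 µM final. Dosing: 20 µM, 1% DMSO. Timing: 20 min reaction, room temperature, in the dark. Measured by: fluorescence intensity, excitation 480 nm, emission 540 nm. Evaluation: normalized % inhibition.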
Scp1 confirm: Scp-1 (human) inhibition, single-dose confirmed; inhibition, % at 20 µM; shares compounds with Scp1 inh; recombinant SCP-1 catalytic domain, phosphate release, malachite green absorbance; hit rate 61% among 2,500;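 also: plate controls were DMSO with enzyme for no effect and buffer wells lacking enzyme for full effect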
Scp-1 MG ctr: counter-screen for Scp-1 inhibitors: colorimetric interference. shares compounds with Scp1 inh. Colorimetric interference counterscreen, malachite green absorbance 630 nm. apparent inhibition (interference), % at 20 µM. 2,500 tested, under 10 active. AID 540313;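 also: compounds added after enzyme reaction finished so only phosphate colour detection is probed; plate controls were DMSO wells with completed Scp-1 reaction for no effect and substrate wells lacking enzyme for full effect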
Scp-1 Tm shift: validation of human Scp-1 inhibitors by thermal shift binding; shares compounds with Scp1 inh; Recombinant SCP1, Sypro Orange thermal shift Tm; thermal shift relative to vanadate control, % at 40 µM; hit rate 25% among 1,500;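 active = substances whose mean melting-temperature shift, as a percentage of the reference inhibitor's shift, reaches about 5.3%, limit read from the data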;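 also: 0% = Tm of DMSO wells and 100% = Tm with sodium orthovanadate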
Beacon interf DR: beacon fluorescence artifact, dose response counter-screen | shares compounds with DNMT1 block | molecular beacon fluorescence, spectral interference counter-screen | IC50, µM | 200 tested, under 10 active | AID 602382; call rule not given here
DNMT1 confirm: DNMT1 inhibition confirmation, single concentration; hit rate 8% among 2,300; DNMT1 molecular beacon HinP1I cleavage, fluorescence; shares compounds with DNMT1 block; inhibition, % at 10 µM;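 active = average inhibition of at least 30% in the single-concentration confirmation test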
DNMT1 interf: shows spectral interference in the DNMT1 beacon assay. shares compounds with DNMT1 block. DNMT1 molecular beacon spectral interference counterscreen, fluorescence 485/520. activation (fluorescence interference), % at 10 µM. hit rate 1% among 2,300. AID 602387;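 active = activation of at least 30% at 10 µM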;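 also: DNMT1 catalytic domain with a HinP1I cleavage step and a FAM/dabcyl DNA beacon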
Starred values were filed as active, the others as inactive.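 The calls were made as follows, unless noted: active = inhibition of at least 30% at 20 µM; inactive = the rest.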

CCC(=O)N1CCN=C1SCc1cccc(C(F)(F)F)c1 was read as GRK2 aptamer HTS 0.0, Scp1 inh -6.5, DNMT1 block 1.5, SUMO1 PPI mod 3.5, LMPTP block 0.1 and STEP block -4.0.
`NS(=O)(=O)c1ccc(CNC(=O)Cc2cccs2)cc1` gave GRK2 aptamer HTS 2.0, Scp1 inh 83.1*, DNMT1 block 52.0*, SUMO1 PPI mod 2.4, LMPTP block 50.2*, STEP block 3.1, Scp1 confirm 47.6*, Scp-1 MG ctr -18.6, Scp-1 Tm shift 6.9*, DNMT1 confirm 4.9 and DNMT1 interf 0.9.
`CCOC(=O)c1cc(-c2ccc(N3CCOCC3)cc2)nn1-c1ccccc1C(=O)O` gave GRK2 aptamer HTS 26.0, Scp1 inh 80.2*, DNMT1 block 94.2*, SUMO1 PPI mod 105.6*, LMPTP block 57.5*, STEP block 95.7*, Scp1 confirm 63.9*, Scp-1 MG ctr -15.0, Scp-1 Tm shift -12.6, Beacon interf DR >99, DNMT1 confirm 34.5* and DNMT1 interf -4.4.
`Cc1cc(C=O)c(C)n1-c1ccc(Cl)c(C(=O)O)c1` gave GRK2 aptamer HTS 1.0, Scp1 inh 73.6*, DNMT1 block 87.7*, SUMO1 PPI mod 10.2, LMPTP block 3.7, STEP block 65.6*, Scp1 confirm 76.1*, Scp-1 MG ctr -15.6, Scp-1 Tm shift 6.2*, DNMT1 confirm 21.0 and DNMT1 interf -2.2.
For COc1ccc2cc(C(=O)NCc3ccco3)c(=O)oc2c1 the results were GRK2 aptamer HTS 3.0, Scp1 inh -7.6, DNMT1 block 3.9, SUMO1 PPI mod -16.2, LMPTP block -1.7 and STEP block -2.1.
`CN(Cc1ccccc1)C(=O)c1cccc(NC(=O)Cc2ccc(NC(=O)C3CCCN(C(=O)C4CCC4)C3)cc2)c1` (stereo not drawn) gave Scp1 inh -8.3, DNMT1 block 1.8, SUMO1 PPI mod 5.2, LMPTP block -0.3 and STEP block -2.8.
Cc1cc(C(=O)NCc2ccc(C(=O)O)o2)c(C)o1 was read as GRK2 aptamer HTS 9.0, Scp1 inh 56.2*, DNMT1 block 77.6*, SUMO1 PPI mod 4.1, LMPTP block 0.2, STEP block 3.8, Scp1 confirm 52.2*, Scp-1 MG ctr -9.8, Scp-1 Tm shift -13.3, DNMT1 confirm 7.8 and DNMT1 interf 2.0.
CCCCn1c(SCC(=O)NC(=O)NCc2ccco2)nc2cc(S(N)(=O)=O)ccc21 was read as GRK2 aptamer HTS 2.0, Scp1 inh 64.0*, DNMT1 block 88.7*, SUMO1 PPI mod 5.2, LMPTP block 9.2, STEP block 1.6, Scp1 confirm 58.0*, Scp-1 MG ctr -12.3, Scp-1 Tm shift -3.0, DNMT1 confirm 5.0 and DNMT1 interf 0.7.
`C#CCSc1nsc(SCC#C)c1C#N` gave GRK2 aptamer HTS 31.0, Scp1 inh 80.2*, DNMT1 block 77.1*, SUMO1 PPI mod 10.9, LMPTP block 25.8, STEP block 14.5, Scp1 confirm 66.3*, Scp-1 MG ctr -16.4, Scp-1 Tm shift 1.3, DNMT1 confirm 15.9 and DNMT1 interf 1.9.
